Results reported in ChEMBL document CHEMBL4715799, “An N,N-Bis(benzimidazolylpicolinoyl)piperazine (BT-11): A Novel Lanthionine Synthetase C-Like 2-Based Therapeutic for Inflammatory Bowel Disease” (J Med Chem, 2016).
Calls of active or inactive are those of the source. The rule behind the calls is not given here.

Experiments:
[1] = Cmax in rat plasma at 80 mg/kg, po measured at 1 hr by LC-MS/MS analysis; type: ADME, organism-based; set-up: route oral, dose 80 mg/kg, time 1 hrs
In short: (§1)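 Healthy rats given a single 80 mg/kg oral dose; plasma sampled over 0.5−48 h for pharmacokinetic parameters.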

[2] = Half-life in rat at 80 mg/kg, po by LC-MS/MS analysis; settings: in vivo
[3] = Elimination rate constant in rat at 80 mg/kg, po; type: ADME, organism-based; settings: in vivo; in short: as §1
[4] = system: Mus musculus; test: Antiinflammatory activity in LANCL2-/- C57BL/6J mouse model of DSS-induced colitis assessed as reduction of MHCII+ CD11c+ […] at 8 mg/kg, po […] via gavage measured 7 days post DSS challenge by immunostaining based flow cytometric analysis; type: functional, organism-based
In short: (§2)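 DSS colitis in WT or LANCL2−/− mice; 8 mg/kg/d by daily gavage from day 0, analysed at day 7. Colonic cells (4−6 × 10^5) surface-stained 20 min with fluorochrome-conjugated antibodies, then fixed, permeabilized, Fc-blocked and stained intracellularly. Stored fixed at 4 °C in the dark. Flow cytometry with live-cell then single-cell gating.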

[5] = Tmax in rat plasma at 80 mg/kg, po by LC-MS/MS analysis; type: ADME, organism-based; in short: as §1
[6] = Drug concentration in rat colon at 80 mg/kg, po by LC-MS/MS analysis; type: ADME, organism-based; settings: in vivo
[7] = Tmax in rat at 500 mg/kg, po by LC-MS/MS analysis; type: ADME, organism-based; settings: in vivo
[8] = Cmax in rat at 500 mg/kg, po by LC-MS/MS analysis by LC-MS/MS analysis; type: ADME, organism-based; set-up: route oral, dose 500 mg/kg; settings: in vivo
[9] = system: Mus musculus; test: Antiinflammatory activity in C57BL/6J mouse model of DSS-induced colitis assessed as reduction of MCP1 positive cells at 8 mg/kg, po administered as single dose via gavage measured 7 days post DSS challenge by immunostaining based flow cytometric analysis; type: functional, organism-based
[10] = system: Mus musculus; test: Antiinflammatory activity in C57BL/6J mouse model of DSS-induced colitis assessed as reduction of MHCII+ CD11c+ […] at 8 mg/kg, po administered as single dose via gavage measured 7 days post DSS challenge by immunostaining based flow cytometric analysis; type: functional, organism-based
[11] = system: Mus musculus; test: Antiinflammatory activity in C57BL/6J mouse model of DSS-induced colitis assessed as upregulation of IL-10 secretion at 8 mg/kg, po administered as […] via gavage measured 7 days post DSS challenge by immunostaining based flow cytometric analysis; type: functional, organism-based; in short: as §2
[12] = system: Mus musculus; test: Antiinflammatory activity in C57BL/6J mouse model of DSS-induced colitis assessed as reduction of TNF-alpha positive cells at 8 mg/kg, po administered as single dose via gavage measured 7 days post DSS challenge by immunostaining based flow cytometric analysis; type: functional, organism-based
[13] = system: Mus musculus; test: Antiinflammatory activity in LANCL2-/- C57BL/6J mouse model of DSS-induced colitis assessed as reduction of MCP1 positive cells at 8 mg/kg, po […] via gavage measured 7 days post DSS challenge by immunostaining based flow cytometric analysis; type: functional, organism-based; in short: as §2
[14] = system: Mus musculus; test: Antiinflammatory activity in LANCL2-/- C57BL/6J mouse model of DSS-induced colitis assessed as upregulation of IL-10 secretion at 8 mg/kg, po administered as single dose via gavage measured 7 days post DSS challenge by immunostaining based flow cytometric analysis; type: functional, organism-based
[15] = system: Mus musculus; test: Antiinflammatory activity in LANCL2-/- C57BL/6J mouse model of DSS-induced colitis assessed as reduction of TNF-alpha positive cells at 8 mg/kg, po administered as single dose via gavage measured 7 days post DSS challenge by immunostaining based flow cytometric analysis; type: functional, organism-based
[16] = system: Mus musculus; test: Antiinflammatory activity in LANCL2-/- C57BL/6J mouse model of DSS-induced colitis assessed as reduction in leukocyte infiltration of gut mucosa at 8 mg/kg, po administered […] via gavage measured 7 days post DSS challenge by H and E staining based histopathological analysis; type: functional, organism-based
In short: (§3)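 Colitis induced in C57BL/6J or LANCL2−/− mice with DSS in drinking water. Compound given at 8 mg/kg/d by daily orogastric gavage from day 0 of the DSS challenge. Assessed at day 7 by disease activity index and by histopathology of colon: formalin-fixed, paraffin 5 μm sections, H&E, scored for leukocytic infiltration, epithelial erosion, mucosal thickening.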

[17] = system: Mus musculus; test: Antiinflammatory activity in LANCL2-/- C57BL/6J mouse model of DSS-induced colitis at 8 mg/kg, po administered as single dose via gavage measured 7 days DSS challenge; type: functional, organism-based
[18] = system: Mus musculus; test: Antiinflammatory activity in C57BL/6J mouse model of DSS-induced colitis assessed as increase in IL-10 gene expression at 8 mg/kg, po administered as single dose via gavage measured 7 days post DSS challenge by qRT-PCR analysis; type: functional, organism-based
[19] = species on record: Mus musculus; test: Antiinflammatory activity in C57BL/6J mouse model of DSS-induced colitis assessed as decrease in TNF-alpha gene expression at […] measured 7 days post DSS challenge by qRT-PCR analysis; type: functional, organism-based
[20] = system: Mus musculus; test: Antiinflammatory activity in C57BL/6J mouse model of DSS-induced colitis assessed as upregulation of colonic LANCL2 mRNA expression at 8 mg/kg, po administered as single dose via gavage measured after 3 days by qRT-PCR analysis; type: functional, organism-based; settings: time 3.0 day
In short: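 DSS colitis mice given 8 mg/kg/d orally versus vehicle; colon sampled on day 3 after treatment. Colonic LANCL2 mRNA measured by SYBR green real-time qPCR from 1 μg total RNA, quantified against amplicon standard curves.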

[21] = system: Mus musculus; test: Antiinflammatory activity in C57BL/6J mouse model of DSS-induced colitis assessed as reduction in colonic lesion at 8 mg/kg, po administered as single dose via gavage measured 7 days post DSS challenge; type: functional, organism-based
[22] = system: Mus musculus; test: Antiinflammatory activity in C57BL/6J mouse model of DSS-induced colitis assessed as improvement in disease activity at 8 mg/kg, po administered as […] via gavage measured 7 days post DSS challenge; type: functional, organism-based; in short: as §3
[23] = system: Splenocyte; test: Induction of intracellular cAMP production in LANCL2-/- C57BL/6J mouse splenocytes at 1.25 to 10 uM incubated for 20 hrs followed by redosing for 10 mins measured by EIA; type: functional, tissue-based; settings: dose 1.25-10 µM, time 1210.0 min
In short: (§4)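 Splenocytes from male WT or LANCL2−/− C57BL/6J mice over 8 weeks, stimulated on plates precoated with anti-CD28 (1 μg/mL) and anti-CD3 (5 μg/mL). Compound in cRPMI at 0, 1.25, 2.5, 5, 10 μM, four replicates, plus unstimulated controls. After 20 h, a second 10 min treatment at the same concentrations. Cells washed, lysed in 0.1 M HCl, intracellular cAMP read by direct EIA.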

[24] = target: T1, LanC-like protein 2 (Mus musculus) (UniProt Q9JJK2); test: Activation of wild-type LANCL2 in C57BL/6J mouse splenocytes assessed as increase in intracellular cAMP production incubated for 20 hrs followed by compound redosing for 10 mins measured by EIA; type: cell-based; settings: Splenocyte, filed as activator, dose 1.25-10 µM, time 1210.0 min; in short: as §4
T1 sequence (whole entry): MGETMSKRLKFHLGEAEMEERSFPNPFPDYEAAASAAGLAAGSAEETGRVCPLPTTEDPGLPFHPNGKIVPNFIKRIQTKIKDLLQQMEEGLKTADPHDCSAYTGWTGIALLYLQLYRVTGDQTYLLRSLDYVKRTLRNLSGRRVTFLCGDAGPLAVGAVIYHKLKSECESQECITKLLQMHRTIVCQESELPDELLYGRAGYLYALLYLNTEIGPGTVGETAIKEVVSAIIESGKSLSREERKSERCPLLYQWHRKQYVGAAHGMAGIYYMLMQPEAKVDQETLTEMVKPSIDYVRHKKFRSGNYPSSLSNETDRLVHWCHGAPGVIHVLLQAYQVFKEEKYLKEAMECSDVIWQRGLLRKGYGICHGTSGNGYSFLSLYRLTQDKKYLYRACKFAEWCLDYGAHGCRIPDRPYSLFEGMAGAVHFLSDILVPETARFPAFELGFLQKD

[25] = Apparent volume of distribution in rat at 80 mg/kg, po by LC-MS/MS analysis; type: ADME, organism-based; settings: in vivo; in short: as §1
[26] = system: Mus musculus; test: Antiinflammatory activity in C57BL/6J mouse model of DSS-induced colitis assessed as upregulation of colonic LANCL2 mRNA expression at 8 mg/kg, po administered as single dose via gavage measured 3 days post DSS challenge by qRT-PCR analysis

Cmax [1]: 28 ng/mL
half-life [2]: 3.1 h
Kel [3]: 0.225 h⁻¹
Tmax [5]: 1 h
Drug uptake [6]: Active
Tmax [7]: 4 h
Cmax [8]: 17 ng/mL
Activity [24]: Dose-dependent effect
Vz [25]: 3.38 L/kg
Compound: O=C(c1cccc(-c2nc3ccccc3[nH]2)n1)N1CCN(C(=O)c2cccc(-c3nc4ccccc4[nH]3)n2)CC1 [OMILANCOR]
Activity [4]: inactive
Activity [9]: Active
Activity [10]: Active
Activity [11]: Active
Activity [12]: Active
Activity [13]: inactive
Activity [14]: inactive
Activity [15]: inactive
Activity [16]: inactive
Activity [17]: inactive
Activity [18]: Active
Activity [19]: Active
Activity [20]: Active
Activity [21]: Active
Activity [22]: Active
Activity [23]: inactive
Activity [26]: Active
